According to ChEMBL document CHEMBL1124409, “Preparation and biodistribution of 1-[2-(3-[125I]iodo-4-aminophenyl)ethyl]-4-[3-(trifluoromethyl) phenyl]piperazine and 1-[2-(3-[125I]iodo-4-azidophenyl)ethyl]-4-[3-(trifluoromethyl)phenyl] piperazine” (J Med Chem, 1989):

Tests used:
Rattus norvegicus [1] = experiment: Biodistribution of the radio labelled compound (azido-[125I]-IPAPP) in rat brain after 2 min of intravenous injection; format: ADME, organism-based; details: in vivo
Procedure, shortened: (§1)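 Rats received the radioligand in 0.2 mL saline into the femoral vein under ether anesthesia. They were killed by cardiac excision at set times post-injection. Organs were removed and gamma-counted at about 50% efficiency. % dose/organ was calculated against diluted aliquots of the injected material. Values are the average of three rats.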

Rattus norvegicus [2] = experiment: Biodistribution of the radio labelled compound (azido-[125I]-IPAPP) in rat brain after 30 min of intravenous injection; format: ADME, organism-based; details: in vivo, 0.5 h; procedure, shortened: as §1
Rattus norvegicus [3] = experiment: Biodistribution of the radio labelled compound (azido-[125I]-IPAPP) in rat blood after 2 min of intravenous injection; format: ADME, organism-based; details: in vivo; procedure, shortened: as §1
Rattus norvegicus [4] = experiment: Biodistribution of the radio labelled compound (azido-[125I]-IPAPP) in rat heart after 2 min of intravenous injection; format: ADME, organism-based; details: in vivo; procedure, shortened: as §1
Rattus norvegicus [5] = experiment: Ratio of biodistribution of the radio labelled compound ([125I]IPAPP) in rat brain to rat blood after 2 min of intravenous injection; format: ADME, organism-based
Procedure, shortened: (§2)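 Rats, three per time point, received the radioligand in 0.2 mL saline into the femoral vein under ether anesthesia. They were killed by cardiac excision at 2, 15 or 30 min. Brain and blood were removed and gamma-counted at about 50% efficiency. Percent dose per organ was taken as tissue counts divided by diluted aliquots of the injected material.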

Rattus norvegicus [6] = experiment: Biodistribution of the radio labelled compound (azido-[125I]-IPAPP) in rat muscle after 2 min of intravenous injection; format: ADME, organism-based, Muscle tissue; details: in vivo; procedure, shortened: as §1
Rattus norvegicus [7] = experiment: Ratio of biodistribution of the radio labelled compound ([125I]IPAPP) in rat brain to rat blood after 15 min of intravenous injection; format: ADME, organism-based; procedure, shortened: as §2
Rattus norvegicus [8] = experiment: Biodistribution of the radio labelled compound (azido-[125I]-IPAPP) in rat blood after 30 min of intravenous injection; format: ADME, organism-based; details: in vivo, 0.5 h; procedure, shortened: as §1
Rattus norvegicus [9] = experiment: Biodistribution of the radio labelled compound (azido-[125I]-IPAPP) in rat liver after 15 min of intravenous injection; format: ADME, organism-based; details: in vivo; procedure, shortened: as §1
Rattus norvegicus [10] = experiment: Biodistribution of the radio labelled compound (azido-[125I]-IPAPP) in rat liver after 2 min of intravenous injection; format: ADME, organism-based; details: in vivo; procedure, shortened: as §1
Rattus norvegicus [11] = experiment: Biodistribution of the radio labelled compound (azido-[125I]-IPAPP) in rat brain after 15 min of intravenous injection; format: ADME, organism-based; details: in vivo; procedure, shortened: as §1
Rattus norvegicus [12] = experiment: Biodistribution of the radio labelled compound (azido-[125I]-IPAPP) in rat blood after 15 min of intravenous injection; format: ADME, organism-based; details: in vivo; procedure, shortened: as §1
Rattus norvegicus [13] = experiment: Biodistribution of the radio labelled compound (azido-[125I]-IPAPP) in rat lungs after 2 min of intravenous injection; format: ADME, organism-based, Lung; details: in vivo; procedure, shortened: as §1
Rattus norvegicus [14] = experiment: Biodistribution of the radio labelled compound (azido-[125I]-IPAPP) in rat heart after 30 min of intravenous injection; format: ADME, organism-based; details: in vivo, 0.5 h; procedure, shortened: as §1
Rattus norvegicus [15] = experiment: Biodistribution of the radio labelled compound (azido-[125I]-IPAPP) in rat lungs after 30 min of intravenous injection; format: ADME, organism-based, Lung; details: in vivo, 0.5 h; procedure, shortened: as §1
Rattus norvegicus [16] = experiment: Biodistribution of the radio labelled compound (azido-[125I]-IPAPP) in rat muscle after 15 min of intravenous injection; format: ADME, organism-based, Muscle tissue; details: in vivo; procedure, shortened: as §1
Rattus norvegicus [17] = experiment: Biodistribution of the radio labelled compound (azido-[125I]-IPAPP) in rat lungs after 15 min of intravenous injection; format: ADME, organism-based, Lung; details: in vivo; procedure, shortened: as §1
Rattus norvegicus [18] = experiment: Biodistribution of the radio labelled compound (azido-[125I]-IPAPP) in rat muscle after 30 min of intravenous injection; format: ADME, organism-based, Muscle tissue; details: in vivo, 0.5 h; procedure, shortened: as §1
Rattus norvegicus [19] = experiment: Ratio of biodistribution of the radio labelled compound ([125I]IPAPP) in rat brain to rat blood after 30 min of intravenous injection; format: ADME, organism-based; details: 0.5 h; procedure, shortened: as §2
Rattus norvegicus [20] = experiment: Biodistribution of the radio labelled compound (azido-[125I]-IPAPP) in rat heart after 15 min of intravenous injection; format: ADME, organism-based; details: in vivo; procedure, shortened: as §1
Rattus norvegicus [21] = experiment: Biodistribution of the radio labelled compound (azido-[125I]-IPAPP) in rat liver after 30 min of intravenous injection; format: ADME, organism-based; details: in vivo, 0.5 h; procedure, shortened: as §1
Rattus norvegicus [22] = experiment: Ratio of biodistribution of the radio labelled compound (azido-[125I]-IPAPP) in rat brain to rat blood after 15 min of intravenous injection; format: ADME, organism-based
Rattus norvegicus [23] = experiment: Ratio of biodistribution of the radio labelled compound (azido-[125I]-IPAPP) in rat brain to rat blood after 2 min of intravenous injection; format: ADME, organism-based
Rattus norvegicus [24] = experiment: Ratio of biodistribution of the radio labelled compound (azido-[125I]-IPAPP) in rat brain to rat blood after 30 min of intravenous injection; format: ADME, organism-based; details: 0.5 h

Dose/organ (Rattus norvegicus [1]) [%]	Dose/organ (Rattus norvegicus [2]) [%]	Dose/organ (Rattus norvegicus [3]) [%]	Dose/organ (Rattus norvegicus [4]) [%]	Dose/organ (Rattus norvegicus [6]) [%]	Dose/organ (Rattus norvegicus [8]) [%]	Dose/organ (Rattus norvegicus [9]) [%]	Dose/organ (Rattus norvegicus [10]) [%]	Dose/organ (Rattus norvegicus [11]) [%]	Dose/organ (Rattus norvegicus [12]) [%]	Dose/organ (Rattus norvegicus [13]) [%]	Dose/organ (Rattus norvegicus [14]) [%]	Dose/organ (Rattus norvegicus [15]) [%]	Dose/organ (Rattus norvegicus [16]) [%]	Dose/organ (Rattus norvegicus [17]) [%]	Dose/organ (Rattus norvegicus [18]) [%]	Dose/organ (Rattus norvegicus [20]) [%]	Dose/organ (Rattus norvegicus [21]) [%]	SMILES	further results
1.68	0.935	6.99	2.34	6.51	1.96	19.4	13.1	0.91	2.23	14.2	0.262	4.16	13.6	3.15	11.8	0.309	18.9	Nc1ccc(CCN2CCN(c3cccc(C(F)(F)F)c3)CC2)cc1I	Ratio (Rattus norvegicus [5]): 2.63; Ratio (Rattus norvegicus [7]): 4.92; Ratio (Rattus norvegicus [19]): 4.76
0.503	0.75	9.74	1.4	11.8	2.76	34.3	32.5	0.667	3.21	6.5	0.372	1.73	16.6	2.15	14.4	0.548	28.5	[N-]=[N+]=Nc1ccc(CCN2CCN(c3cccc(C(F)(F)F)c3)CC2)cc1I	Ratio (Rattus norvegicus [22]): 1.99; Ratio (Rattus norvegicus [23]): 0.499; Ratio (Rattus norvegicus [24]): 2.53
